# Assay outcomes as filed in PubChem BioAssay.
# Shown are actives, neighbours in structure and some others; about 2.6% of the full set was active somewhere.
# CASP6 VEID inh: inhibitors of human caspase-6; P55212; purified caspase-6, Z-VEID-R110 cleavage fluorescence; inhibition, % at 12.5 µM; 350,000 tested, 0.53% active; AID 686996;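 active = mean inhibition across replicates at least about 35%, with every replicate also reaching that limit, limit read from the data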;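 note: 0% = median of neutral control wells and 100% = no fluorescence left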
# Target sequence (P55212 24-179 limits assumed): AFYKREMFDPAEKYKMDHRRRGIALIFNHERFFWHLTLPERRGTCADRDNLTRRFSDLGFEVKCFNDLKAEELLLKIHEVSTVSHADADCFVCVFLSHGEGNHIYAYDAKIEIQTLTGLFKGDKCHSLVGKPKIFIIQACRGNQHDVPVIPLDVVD
# Target sequence (P55212 194-293 limits assumed): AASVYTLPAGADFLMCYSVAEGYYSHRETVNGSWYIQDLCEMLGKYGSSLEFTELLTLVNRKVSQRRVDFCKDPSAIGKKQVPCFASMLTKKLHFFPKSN
# FGF22 binding: FGF22 (human) thermal shift binding; 340,000 tested, 1.5% active; recombinant FGF22 thermal shift, SYPRO orange fluorescence; percent of sucrose octasulfate shift, DMSO zero; Q9HCT0; activity (Tm shift, normalised), % at 9.99 µM;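 active = mean Tm shift, scaled 0 neutral to 100 positive control, at about 1.3% or above, every replicate too, limit read from the data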
# Target sequence (Q9HCT0 whole entry, looked up): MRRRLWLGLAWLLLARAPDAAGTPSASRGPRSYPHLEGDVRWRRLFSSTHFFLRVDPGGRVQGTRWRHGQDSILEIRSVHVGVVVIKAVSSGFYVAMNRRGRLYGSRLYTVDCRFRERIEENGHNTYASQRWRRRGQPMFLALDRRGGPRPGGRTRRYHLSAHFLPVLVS
# SIRT5 inh: inhibitors of human sirtuin-5 desuccinylase; Purified SirT5, succinyl-peptide AMC, trypsin-coupled fluorescence; 330,000 tested, 1.1% active; Q9NXA8; inhibition, % at 15 µM; in the data active = inhibition above about 15%
# NSD2 inh: inhibitors of human histone methyltransferase NSD2; 310,000 tested, 0.54% active; NSD2 peptide methylation, AlphaScreen, 120 min; AID 743445; inhibition, % at 12.5 µM; O96028; in the data active = inhibition above about 50%
# UCH37 inh: inhibitors of human deubiquitinating enzyme UCH37; Q9Y5K5; purified proteasome/UCH37, Ub-AMC cleavage fluorescence; inhibition, % (no concentration beside the values); 330,000 tested, 0.33% active;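 active = mean inhibition over replicate wells above about 20%, limit read from the data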;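 note: 0% = compound-free wells with enzyme and 100% = wells lacking proteasome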
#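 Material: Human UCH37 enzyme supplied as purified proteasome complex | Schedule: 30 min preincubation with enzyme, 25 min cleavage at room temperature | Detection: AMC fluorescence 355/460 nm | Measure: % inhibition of Ub-AMC cleavage fluorescence | Controls: Wells without proteasome as full block, compound-free enzyme plus substrate as uninhibited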
# * hit, by the source's call; . = no result shown.
SMILES,CASP6 VEID inh,FGF22 binding,SIRT5 inh,NSD2 inh,UCH37 inh
COc1ccc(CN(C)C[C@H]2OCCCC[C@@H](C)Oc3ccc(NS(=O)(=O)c4cn(C)cn4)cc3C(=O)N([C@H](C)CO)C[C@@H]2C)cc1,1,1,-5,.,.
O=C(NC1CCCc2ccccc21)c1ccccc1Cl (stereo not drawn),1,0,-1,-2,1
Cc1noc(C)c1NC(=O)N(C)C[C@H]1Oc2ncc(C#CC3CCCC3)cc2C(=O)N([C@@H](C)CO)C[C@@H]1C,-3,0,3,.,.
CCN(Cc1ccccc1)S(=O)(=O)CCNC(=O)c1ccccc1,-4,.,-2,-2,.
Cc1ccc(S(=O)(=O)/N=C2/NC(=O)/C(=C\c3ccccc3)S2)cc1,22,0,-13,16,12
C[C@H]1CCCCO[C@H](CN(C)C)[C@@H](C)CN([C@@H](C)CO)C(=O)c2cc(NC(=O)c3ccccc3)ccc2O1,2,0,8,.,.
CCS(=O)(=O)N1CCCCN2[C@H](C1)[C@@H](c1ccc(C#Cc3ccccn3)cc1)[C@@H]2CO,-3,0,3,.,.
O=C1NC(Cc2ccc(O)cc2)c2nc3ccc(F)cc3c(=O)n2-c2ncccc21 (stereo not drawn),7,0,22*,.,.
NS(=O)(=O)c1ccc(N2C(=O)C3CC=CCC3C2=O)cc1 (stereo not drawn),13,44*,-2,-4,6
COc1ccc(CC(=O)Nc2ccc(C(=O)NCC(C)C)cc2)cc1,3,.,18*,-1,0
CCOC(=O)C1Cn2c(nc3c(c2=O)C2(CCCC2)Cc2ccccc2-3)S1 (stereo not drawn),.,.,.,-2,-14
CC(C)COCC(O)CC(Cc1ccccc1)C(=O)NN (stereo not drawn),2,43*,2,-2,2
CO[C@H](CN(C)Cc1cc(F)ccc1F)[C@H](C)CN(C(=O)Nc1ccc(F)cc1)[C@@H](C)CO,-1,0,-3,.,.
Clc1ccsc1-c1ccc2ccccc2n1,.,.,.,1,2
O=C1NC(Cc2ccc(O)cc2)c2nc3cc(F)ccc3c(=O)n2-c2ncccc21 (stereo not drawn),15,1,2,.,.
O=C(NCCNC(=O)c1ccccc1F)c1ccccn1,0,0,16*,3,6
CN(C)Cc1cn(CC[C@@H]2CC[C@@H](NS(=O)(=O)c3ccccc3)[C@H](CO)O2)nn1,1,0,-2,.,.
COc1ccc(NC(=O)N[C@@H]2CC[C@@H](CCNC(=O)CCN3CCCCC3)O[C@@H]2CO)cc1,-1,0,-1,.,.
O=c1ccc(-c2ccc(S(=O)(=O)Nc3cccc([N+](=O)[O-])c3)s2)n[nH]1,36*,0,-8,5,9
Cc1ccc(NC(=O)c2cccc(Oc3ccc([N+](=O)[O-])cc3)c2)c(C(=O)O)c1,7,.,7,9,-4
C[C@H]1CN([C@@H](C)CO)C(=O)Cc2cc(NC(=O)NC3CCCCC3)ccc2O[C@@H]1CN(C)S(=O)(=O)c1ccccc1,-1,0,1,.,.
O=C(O)c1ccc(N2C(=O)Nc3ccccc3N2O)cc1,-2,0,-4,-2,0
Cc1cc(C)n(-c2ccc(C(=O)Nc3cccnc3Cl)cc2)n1,3,43*,1,-3,3
C[C@@H](O)C#Cc1ccc([C@@H]2[C@H](CO)N3CCCCN(CC4CC4)C[C@@H]23)cc1,-2,0,4,.,.
O=c1[nH]c(CN2CCOCC2)nc2ccccc12,0,43*,-1,1,4
SMILES,CASP6 VEID inh,FGF22 binding,SIRT5 inh,NSD2 inh,UCH37 inh
Cc1cccc(C(=O)OC(C)CN2C(C)CCCC2C)c1 (stereo not drawn),-1,0,-6,0,2
O=C(N/N=C/c1ccc([N+](=O)[O-])o1)C(=O)Nc1ccc(C(=O)O)cc1,7,0,3,0,.
OC[C@@H]1[C@H](c2ccccc2)C2(CN(Cc3nccs3)C2)N1Cc1cccnc1,1,0,20*,.,.
C[C@@H]1CCCCO[C@H](CN(C)Cc2ccc(Cl)c(Cl)c2)[C@@H](C)CN([C@H](C)CO)C(=O)c2cc(NS(=O)(=O)c3cccs3)ccc2O1,-2,1.2*,7,.,.
Cc1ccc(S(=O)(=O)Nc2cccc3c2O[C@@H](CN(C)Cc2ccc4c(c2)OCO4)[C@@H](C)CN([C@H](C)CO)C3=O)cc1,3,0,15*,.,.
O=C(NNS(=O)(=O)c1ccc(F)cc1)c1ccccc1F,46*,0,4,-2,-1
COC/C=C/C1=CC2=CC(=O)C(C)(OC(=O)C3CCCC3)C(=O)C2=CO1 (stereo not drawn),36*,0,.,.,1
Cc1ccc(NC(=O)c2ccco2)c([N+](=O)[O-])c1,2,43*,1,4,4
c1ccc2nc(-c3nccs3)ccc2c1,1,44*,-2,-3,1
Cc1ccc2nc(N3C(=O)C(O)=C(C(=O)c4ccc(C)o4)C3c3ccc(O)cc3)sc2c1 (stereo not drawn),29,.,22*,-1,3
COc1ccc(CNC(=O)N2CCN(c3ccccc3)CC2)cc1,-1,0,16*,37,1
CO[C@H]1CN(C)C(=O)c2ccc(NC(C)=O)cc2OC[C@H](C)N(Cc2nccs2)C[C@@H]1C,8,0,18*,.,.
O=C(Cc1cccs1)NN=C/C=C\c1ccco1,.,.,.,.,13
C[C@@H]1CN([C@H](C)CO)C(=O)c2cccc(NS(=O)(=O)c3ccc(F)cc3)c2O[C@H]1CN(C)C,2,0,-5,.,.
COc1cc(F)ccc1-c1cc(C(=O)NCc2cccs2)[nH]n1,9,0,1,-1,.
CS(=O)(=O)Nc1ccc2c(c1)[C@H]1C[C@H](CC(=O)N3CCOCC3)O[C@H](CO)[C@H]1O2,-3,0,-1,.,.
O=C1CCCc2c1cc(C(=O)O)c(=O)n2-c1ccccc1,1,43*,2,-2,3
CC(C)c1ccc(S(=O)(=O)N2CCN(C(=O)c3ccco3)CC2)cc1,-2,44*,2,-3,0
Cc1nc2ccccc2n1CC(O)COc1ccc(Br)cc1 (stereo not drawn),0,44*,-2,0,3
O=C(COC(=O)Cc1ccc(S(=O)(=O)N2CCOCC2)s1)Nc1ccc(F)cc1F,43*,0,1,-1,2
CO[C@H]1CN(C)C(=O)c2cc(NC(=O)NC(C)C)ccc2OC[C@@H](C)N(C(=O)CC2CC2)C[C@@H]1C,2,0,20*,.,.
Cc1ccc(SCc2c(C(=O)NN=Cc3ccncc3)nnn2-c2nonc2N)cc1,.,.,.,.,2
CC(=O)OCC(=O)C1=CCC2C3CCC4=CC(=O)C=CC4(C)C3(F)C(OC(C)=O)CC12C (stereo not drawn),-1,43*,0,-2,0
